# Measurements reported in ChEMBL document CHEMBL3526099, “Metabolism of triethylenetetramine and 1,12-diamino-3,6,9-triazadodecane by the spermidine/spermine-N(1)-acetyltransferase and thialysine acetyltransferase” (Drug Metab Dispos, 2013).
# What was measured:
# [1] = target: T1, Diamine acetyltransferase 1 (Homo sapiens, UniProt P21673); test: Drug level in human HepG2 cells assessed as SSAT1-mediated compound formation treated with SpmTrien at 100 uM for 24 hrs; type: ADME, cell-based; details: hepg2, 24 h
# Target sequence in this assay (P21673 whole entry): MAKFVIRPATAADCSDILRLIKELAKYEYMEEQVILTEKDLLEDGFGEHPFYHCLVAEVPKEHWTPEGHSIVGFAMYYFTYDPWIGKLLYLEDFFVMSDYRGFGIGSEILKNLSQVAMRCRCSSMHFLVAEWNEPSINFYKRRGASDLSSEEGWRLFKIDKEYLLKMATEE
# [2] = target: T2, Thialysine N-epsilon-acetyltransferase (Homo sapiens, UniProt Q96F10); test: Drug level in human HepG2 cells assessed as SSAT2-mediated compound formation treated with TETA at 1 mM for 24 hrs; type: ADME, cell-based; details: hepg2, 24 h, 1000 µM
# [3] = Drug metabolism in SSAT1-knockout mouse primary hepatocytes at 100 uM for 4 hrs; type: ADME, cell-based, Hepatocyte
# How it was run: (§1)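 Hepatocytes from SSAT1-KO or wild-type mouse liver were isolated by collagenase perfusion and plated on collagen I in William's E with dexamethasone, FBS and insulin. They were reverse-transfected with control or SSAT2 siRNA (100 nM) for 2 d, then exposed to 1 mM TETA or 100 µM SpmTrien for 4 h. Intracellular metabolites were measured. Means ± SD, n=3.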
# [4] = target: T1, Diamine acetyltransferase 1; test: Drug metabolism in human HepG2 cells assessed as SSAT1-mediated (N1-acetyl)-spermidine formation at 100 uM for 24 hrs; type: ADME, cell-based; details: hepg2, 24 h
# Target sequence in this assay (P21673 whole entry): as above
# HepG2 = test: Drug metabolism in human HepG2 cells at 100 uM for 24 hrs in presence of SSAT1 shRNA; type: ADME, cell-based; details: hepg2, 24 h
# How it was run: (§2)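 HepG2 cells were transduced with control, SSAT1 or SSAT2 shRNA lentiviral particles and stable clones selected with puromycin (5 µg/ml) for one week. Cells were plated overnight, then incubated 24 h with 1 mM TETA or 100 µM SpmTrien. Intracellular metabolites were measured. Means ± SD, n=3.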
# [5] = target: T1, Diamine acetyltransferase 1; test: Drug metabolism in human HepG2 cells assessed as SSAT1-mediated (N1-acetyl)-spermine formation at 100 uM for 24 hrs; type: ADME, cell-based; details: hepg2, 24 h
# Target sequence in this assay (P21673 whole entry): as above
# [6] = target: T3, Diamine acetyltransferase 1 (Mus musculus, UniProt P48026); test: Drug metabolism in mouse primary hepatocytes assessed as SSAT1-mediated (N1-acetyl)-1,12-diamino-3,6,9-triazadodecane formation at 100 uM for 4 hrs in presence of SSAT2 siRNA; type: ADME, cell-based, Hepatocyte; how it was run: as §1
# [7] = target: T1, Diamine acetyltransferase 1; test: Drug metabolism in human HepG2 cells assessed as SSAT1-mediated (N1-acetyl)-1,12-diamino-3,6,9-triazadodecane formation at 100 uM for 24 hrs; type: ADME, cell-based; details: hepg2, 24 h
# Target sequence in this assay (P21673 whole entry): as above
# [8] = target: T1, Diamine acetyltransferase 1; test: Drug metabolism in human HepG2 cells assessed as SSAT1-mediated (N1-acetyl)-1,12-diamino-3,6,9-triazadodecane formation at 100 uM for 24 hrs in presence of SSAT2 shRNA; type: ADME, cell-based; details: hepg2, 24 h; how it was run: as §2
# Target sequence in this assay (P21673 whole entry): as above
# [9] = target: T3, Diamine acetyltransferase 1; test: Drug level in mouse primary hepatocytes assessed as SSAT1-mediated compound formation per ug DNA treated with SpmTrien at 100 uM for 4 hrs
# [10] = target: T3, Diamine acetyltransferase 1; test: Drug level in mouse primary hepatocytes assessed as SSAT1-mediated compound formation treated with 100 uM SpmTrien for 4 hrs in presence of SSAT2 siRNA; type: ADME, cell-based, Hepatocyte; how it was run: as §1
# [11] = target: T2, Thialysine N-epsilon-acetyltransferase; test: Activity of human recombinant SSAT2 assessed as compound formation treated with 1 mM SpmTrien for 50 mins by HPLC analysis; type: ADME
# How it was run: (§3)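 SpmTrien (1 mM) incubated with 50-100 ng human recombinant enzyme for 10-50 min at 37 °C in 100 mM Tris-HCl pH 7.8 containing 1 mM acetyl-CoA and 1 mM DTT. The reaction was stopped with sulphosalicylic acid containing diaminoheptane as internal standard, and acetylated products were quantified by HPLC.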
# [12] = target: T1, Diamine acetyltransferase 1; test: Drug level in human HepG2 cells assessed as SSAT1-mediated compound formation per ug DNA treated with Spm Trien at 100 uM for 24 hrs; type: ADME, cell-based; details: hepg2, 24 h
# Target sequence in this assay (P21673 whole entry): as above
# [13] = target: T1, Diamine acetyltransferase 1; test: Drug level in human HepG2 cells assessed as SSAT1-mediated compound formation treated with SpmTrien at 100 uM for 24 hrs pretreated with 50 uM DENSpm for 24 hrs; type: ADME, cell-based; details: hepg2, 24 h
# How it was run: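 HepG2 cells were pretreated for 24 h with 50 µM DENSpm or medium alone, washed, then incubated for 24 h with 1 mM TETA or 100 µM SpmTrien. Intracellular metabolites were measured from cell lysates. Means ± SD, n=3.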
# [14] = target: T1, Diamine acetyltransferase 1; test: Activity of human recombinant SSAT1 assessed as compound formation treated with 1 mM SpmTrien for 50 mins by HPLC analysis; type: ADME; how it was run: as §3
# [15] = target: T1, Diamine acetyltransferase 1; test: Drug level in human HepG2 cells assessed as SSAT1-mediated compound formation treated with SpmTrien at 100 uM for 24 hrs in presence of SSAT2 shRNA; type: ADME, cell-based; details: hepg2, 24 h; how it was run: as §2
# [16] = target: T2, Thialysine N-epsilon-acetyltransferase; test: Drug level in human HepG2 cells assessed as SSAT2-mediated compound formation treated with TETA at 1 mM for 24 hrs in presence of SSAT1 shRNA; type: ADME, cell-based; details: hepg2, 24 h, 1000 µM; how it was run: as §2
# [17] = target: T2, Thialysine N-epsilon-acetyltransferase; test: Drug level in human HepG2 cells assessed as SSAT2-mediated compound formation per ug DNA treated with TETA at 1 mM for 24 hrs; type: ADME, cell-based; details: hepg2, 24 h, 1000 µM
# [18] = target: T1, Diamine acetyltransferase 1; test: Drug level in human HepG2 cells assessed as SSAT1-mediated compound formation treated with TETA at 1 mM for 24 hrs pretreated with 50 uM DENSpm for 24 hrs; details: hepg2, 24 h, 1000 µM
# Target sequence in this assay (P21673 whole entry, looked up): as the sequence (P21673 whole entry) above
# [19] = target: Thialysine N-epsilon-acetyltransferase (Mus musculus, UniProt Q6P8J2); test: Drug level in mouse primary hepatocytes assessed as SSAT2-mediated compound formation per ug DNA treated with TETA at 1 mM for 4 hrs; details: 1000 µM
# Thialysine N-epsilon-acetyltransferase (Mus musculus, UniProt Q6P8J2), sequence (Q6P8J2 whole entry): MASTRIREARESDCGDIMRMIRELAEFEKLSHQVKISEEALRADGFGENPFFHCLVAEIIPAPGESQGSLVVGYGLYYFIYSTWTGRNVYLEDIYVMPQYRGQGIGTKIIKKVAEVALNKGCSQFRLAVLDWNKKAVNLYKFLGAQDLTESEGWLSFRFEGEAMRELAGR
# T3 sequence (P48026 whole entry): as the sequence (P21673 whole entry) above, with V5K, A12S, E32D, L42Q, R119K, T169A counted along it
# T2 sequence (Q96F10 whole entry): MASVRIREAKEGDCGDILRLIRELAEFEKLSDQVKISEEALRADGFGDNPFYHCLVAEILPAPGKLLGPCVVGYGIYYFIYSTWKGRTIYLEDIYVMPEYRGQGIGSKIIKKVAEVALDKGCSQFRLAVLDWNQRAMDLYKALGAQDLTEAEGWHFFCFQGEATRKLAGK
compound,measurement,setting,value
CC(=O)NCCCNCCCCNCCCN,Drug metabolism,[1],metabolite_detected
same,Drug metabolism,[2],metabolite_detected
CC(=O)NCCCNCCCCN,Drug metabolism,[1],metabolite_detected
same,Drug metabolism,[2],metabolite_detected
NCCCNCCNCCNCCN,Drug metabolism,[3],metabolite_not_detected
same,Drug metabolism,[4],metabolite_detected
same,Drug metabolism,HepG2,metabolite_not_detected
same,Drug metabolism,[5],metabolite_detected
same,Drug metabolism,[6],metabolite_detected
same,Drug metabolism,[7],metabolite_detected
same,Drug metabolism,[8],metabolite_detected
CC(=O)NCCNCCNCCNCCCN,Drug metabolism,[9],3.4 pmol/h
same,Drug metabolism,[10],metabolite_detected
same,Drug metabolism,[11],0.65 nmol
same,Drug metabolism,[12],0.8 pmol/h
same,Drug metabolism,[13],metabolite_detected
same,Drug metabolism,[1],metabolite_detected
same,Drug metabolism,[14],12.8 nmol
same,Drug metabolism,[15],metabolite_detected
CC(=O)NCCCNCCNCCNCCN,Drug metabolism,[11],1.1 nmol
same,Drug metabolism,[13],metabolite_detected
same,Drug metabolism,[14],4.2 nmol
CC(=O)NCCNCCNCCN,Drug metabolism,[16],metabolite_detected
same,Drug metabolism,[17],10 pmol/h
same,Drug metabolism,[18],metabolite_detected
same,Drug metabolism,[19],40 pmol/h
same,Drug metabolism,[2],metabolite_detected
